The record followed here is ChEMBL document CHEMBL1146343, “Synthesis and activity of Combretastatin A-4 analogues: 1,2,3-thiadiazoles as potent antitumor agents” (Bioorg Med Chem Lett, 2007).

SMILES strings stand for the structures. The source made the active and inactive calls. No cut-off for these calls is given here. Bounds are passed on as bounds.

Assay [1] can be described thus: Cell cycle arrest in HMEC1 cells assessed as accumulation at G2/M phase at 6.25 nM after 24 hrs by flow cytometry assay relative to control. Type of assay: functional, cell-based. To be noted: Homo sapiens, HMEC-1. The essentials:
(§1)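 HMEC-1 cells treated 24 h at 6.25–100 nM, then cell cycle distribution (G1, G2/M, S percentages) determined by flow cytometry using standard propidium iodide staining; untreated cells as control.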
(Flow cytometry measures light scatter and fluorescence of single cells or particles in a stream.)

Assay [2] in a line: Cell cycle arrest in HMEC1 cells assessed as accumulation at S phase at 25 nM after 24 hrs by flow cytometry assay relative to control. Type of assay: functional, cell-based. The note with it: Homo sapiens, HMEC-1. The essentials: as §1
Assay [3] in a line: Cell cycle arrest in HMEC1 cells assessed as accumulation at G1 phase at 6.25 nM after 24 hrs by flow cytometry assay relative to control. Type of assay: functional, cell-based. To be noted: Homo sapiens, HMEC-1. The essentials: as §1
The nature of assay [4]: Cell cycle arrest in HMEC1 cells assessed as accumulation at S phase at 12.5 nM after 24 hrs by flow cytometry assay relative to control. It is filed as functional, cell-based. To be noted: Homo sapiens, HMEC-1. The essentials:
as §1

Assay [5] can be described thus: Cell cycle arrest in HMEC1 cells assessed as accumulation at G2/M phase at 12.5 nM after 24 hrs by flow cytometry assay relative to control. The note with it: Homo sapiens, HMEC-1. Type of assay: functional, cell-based. The method, boiled down: as §1
Assay [6] in a line: Cell cycle arrest in HMEC1 cells assessed as accumulation at G2/M phase at 100 nM after 24 hrs by flow cytometry assay relative to control. The note with it: Homo sapiens, HMEC-1. Type of assay: functional, cell-based. The essentials: as §1
Assay [7] is described as follows: Cell cycle arrest in HMEC1 cells assessed as accumulation at G1 phase at 50 nM after 24 hrs by flow cytometry assay relative to control. To be noted: Homo sapiens, HMEC-1. It is filed as functional, cell-based. The method, boiled down: as §1
The nature of assay [8]: Cell cycle arrest in HMEC1 cells assessed as accumulation at S phase at 50 nM after 24 hrs by flow cytometry assay relative to control. It is filed as functional, cell-based. The note with it: Homo sapiens, HMEC-1. The method, boiled down: as §1
For the next assay, the target named is Tubulin. Put plainly: Inhibition of tubulin polymerization. It is filed as protein-complex assay, Homo sapiens.
Assay [9] is described as follows: Cell cycle arrest in HMEC1 cells assessed as accumulation at G2/M phase at 50 nM after 24 hrs by flow cytometry assay relative to control. It is filed as functional, cell-based. To be noted: Homo sapiens, HMEC-1. The method, boiled down: as §1
Assay [10] is described as follows: Cell cycle arrest in HMEC1 cells assessed as accumulation at G1 phase at 12.5 nM after 24 hrs by flow cytometry assay relative to control. It is filed as functional, cell-based. The note with it: Homo sapiens, HMEC-1. The essentials: as §1
The nature of assay [11]: Cell cycle arrest in HMEC1 cells assessed as accumulation at S phase at 6.25 nM after 24 hrs by flow cytometry assay relative to control. Type of assay: functional, cell-based. The note with it: Homo sapiens, HMEC-1. The method, boiled down: as §1
Another assay relates to HL-60. Description: Antiproliferative activity against human HL60 cells. It is filed as functional, cell-based. The method, boiled down: (§2)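 Antiproliferative testing against human HL-60 myeloid leukemia, HCT-116 colon adenocarcinoma and HMEC-1 microvascular endothelial cells; each experiment run independently at least three times, values given with SD.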
Assay [12] can be described thus: Cell cycle arrest in HMEC1 cells assessed as accumulation at G1 phase at 100 nM after 24 hrs by flow cytometry assay relative to contro. It is filed as functional, cell-based. The note with it: Homo sapiens, HMEC-1. The essentials: as §1
Assay [13] can be described thus: Cell cycle arrest in HMEC1 cells assessed as accumulation at S phase at 100 nM after 24 hrs by flow cytometry assay relative to control. Type of assay: functional, cell-based. The note with it: Homo sapiens, HMEC-1. The essentials:
as §1

A short description of assay [14]: Antiproliferative activity against human HMEC1 cells. To be noted: HMEC-1. It is filed as cell-based. The method, boiled down: as §2
A further assay deals with HCT-116. Put plainly: Antiproliferative activity against human HCT116 cells. Type of assay: functional, cell-based. The essentials:
as §2

Assay [15] is described as follows: Cell cycle arrest in HMEC1 cells assessed as accumulation at G1 phase at 25 nM after 24 hrs by flow cytometry assay relative to control. Type of assay: functional, cell-based. The note with it: Homo sapiens, HMEC-1. The essentials:
as §1

A short description of assay [16]: Cell cycle arrest in HMEC1 cells assessed as accumulation at G2/M phase at 25 nM after 24 hrs by flow cytometry assay relative to control. Type of assay: functional, cell-based. To be noted: Homo sapiens, HMEC-1. The method, boiled down:
as §1

Assay [17] has as its system HMEC-1. Put plainly: Disruption of cytoskeleton in HMEC1 cells at 1 uM after 30 mins. It is filed as functional, cell-based. The note with it: Homo sapiens. The method, boiled down:
(§3)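 HMEC-1 cells grown on slides, exposed 30 min at 1 μM, fixed in 3% formaldehyde, permeabilized with 0.1% Triton X-100, stained with primary antibody then Alexa488 secondary; nuclei counterstained with DAPI in mounting medium; imaged by confocal microscopy.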

Assay [18] has as its system CCRF S-180. Description: Antitumor activity in mouse implanted with S180 cells at 10 mg/kg, ip after 7 days. The note with it: CCRF S-180, ip, 168 h, route intraperitoneal. It is filed as functional. The essentials: (§4)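 Mice bearing transplanted S180 sarcoma dosed i.p. daily for 4–7 days (10 per group, saline control group of 20); animals then euthanized, tumors excised and weighed; inhibition rate from tumor weight versus saline controls; significance p < 0.01.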

For assay [19], the system named is HMEC-1. Description: Effect on alteration in morphology of HMEC1 cells at 1 uM after 30 mins. To be noted: Homo sapiens. Type of assay: functional, cell-based. The method, boiled down: as §3
In assay [20] the test system is Mus musculus. Description: Effect on body weight in mouse implanted with S180 cells at 10 mg/kg, ip after 7 days. To be noted: route intraperitoneal. Type of assay: functional, CCRF S-180. The method, boiled down:
(§5)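 S180 sarcoma-bearing mice given daily i.p. doses for 4–7 days, 10 mice per group with saline controls; body weight recorded at start and end, surviving mice counted at end of treatment.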

The subject of assay [21] is Mus musculus. Put plainly: Effect on body weight in mouse implanted with S180 cells at 20 mg/kg, ip after 4 days. The note with it: route intraperitoneal. It is filed as functional, CCRF S-180. The method, boiled down: as §5
Assay [22] deals with CCRF S-180. Description: Antitumor activity in mouse implanted with S180 cells at 20 mg/kg, ip after 4 days. To be noted: CCRF S-180, ip, 96 h, route intraperitoneal. It is filed as functional. The method, boiled down: as §4

For `COc1ccc(-c2snnc2-c2cc(OC)c(OC)c(OC)c2)cc1OC`, the Activity was determined as 24% in assay [1]; 29% in assay [2]; 36% in assay [3]; 40% in assay [4]; 25% in [5]; 78% in [6]. Moreover, the Activity stood at 12% in assay [7]; 27% in [8]; 61% in assay [9]; 35% in [10]; 40% in assay [11]; 1% in assay [12]. Further, the Activity in assay [13] was found to be 21%; in [15] it was 38%; in assay [16], 33%. Also, the IC50 at Tubulin came out at 720 nM; with HL-60 it was 60.9 nM; in assay [14], 75.8 nM; in the assay with HCT-116, 50.9 nM.

Take `COc1ccc(-c2nnsc2-c2cc(OC)c(OC)c(OC)c2)cc1O`: the IC50 against Tubulin stood at 860 nM; in the assay on HL-60, 40.9 nM; in [14], 41 nM; in the assay with HCT-116, 70.4 nM.

As for `COc1ccc(-c2nnsc2-c2cc(OC)c(OC)c(OC)c2)cc1[N+](=O)[O-]`, the IC50 (in the assay with HL-60; in [14]; with HCT-116) was greater than 1000 nM in each case.

As for `COc1ccc(-c2nnsc2-c2cc(OC)c(OC)c(OC)c2)cc1`, the IC50 is 537 nM with HL-60, greater than 1000 nM in assay [14] and 616 nM in the assay with HCT-116.

As to `COc1ccc(-c2snnc2-c2cc(OC)c(OC)c(OC)c2)cc1O`, the result in the assay with HMEC-1 [17] and in the assay on HMEC-1 [19] was Active. Also, the IC50 was 700 nM on Tubulin, 1.5 nM in the assay with HL-60, 3.9 nM in [14] and 3 nM with HCT-116. For the same compound, in the assay on CCRF S-180 [18], at 10 mg/kg the inhibition in vivo was 18.4%. Moreover, the Activity in the assay on Mus musculus [20] was 23.3 g; in the assay on Mus musculus [21], 19.5 g. Also, the inhibition in vivo at 20 mg/kg in the assay with CCRF S-180 [22] stood at 53.1%.

In the case of `COc1cc(-c2nnsc2-c2ccc([N+](=O)[O-])cc2)cc(OC)c1OC`, the IC50 (with HL-60; in assay [14]; in the assay with HCT-116) was greater than 1000 nM in each case.

With `COc1cc(-c2snnc2-c2ccc(Cl)cc2)cc(OC)c1OC`, the IC50 (with HL-60; in [14]; in the assay with HCT-116) was greater than 1000 nM in each case.

On to `COc1cc(-c2snnc2-c2ccc([N+](=O)[O-])cc2)cc(OC)c1OC`, for which the IC50 (in the assay on HL-60; in assay [14]; with HCT-116) was greater than 1000 nM in each case.

As for `COc1cc(-c2snnc2-c2ccc(F)cc2)cc(OC)c1OC`, the IC50 (in the assay on HL-60; in assay [14]; in the assay with HCT-116) was greater than 1000 nM each time.

By IC50 is commonly meant the concentration at which inhibition is half-maximal. Read a high IC50 as lower potency. One may read the inhibition in vivo as the drop in the measured response relative to a control, in per cent. The low end stands for little suppression, the high end for strong suppression.
